Results published in ChEMBL document CHEMBL3792386, “Design, Synthesis, and Biological Evaluation of Novel Selenium (Se-NSAID) Molecules as Anticancer Agents” (J Med Chem, 2016).
pIC50: −log10 of the molar value.

Legend:
HCT-116 [1] = experiment: Induction of cell cycle arrest in human HCT116 cells assessed as accumulation at G2/M phase at 5 uM after 12 hrs by propidium iodide staining-based flow cytometry (reference value: 10%); assay type: functional
HCT-116 [2] = experiment: Induction of apoptosis in human HCT116 cells assessed as dead cells at 2.5 uM after 24 hrs by 7-ADD and caspase 3/7 activity-based flow cytometry (reference value: 3.25%); assay type: functional
NCI-H460 = experiment: Antiproliferative activity against human NCI-H460 cells assessed as reduction in cell viability after 48 hrs by MTT assay; assay type: functional, cell-based; conditions: NCI-H460, 48 h
Outline: (§1)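 3000 cells/well incubated in triplicate with serial concentrations of compound for 24, 48 or 72 h at 37 °C. MTT (5.0 mg/mL solution) added 3 h before the end. Formazan dissolved in DMSO, absorbance read at 570 and 630 nm. Viability normalised to vehicle control. IC50 from non-linear regression (variable slope), mean ± SD of triplicates.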

RKO = experiment: Antiproliferative activity against human RKO cells assessed as reduction in cell viability after 48 hrs by MTT assay; assay type: functional, cell-based; outline: as §1
[3] = Antiproliferative activity against human PANC1 cells assessed as reduction in cell viability after 72 hrs by MTT assay; assay type: functional, cell-based; conditions: PANC-1, 72 h; outline: as §1
HCT-116 [4] = experiment: Induction of ROS generation in human HCT116 cells at 10 uM after 3 hrs by flow cytometry (reference value: 8.06%); assay type: functional
NHDF = experiment: Cytotoxicity against human NHDF at 1 to 10 uM after 48 hrs by MTT assay; assay type: cell-based
Outline: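 Cells (HCT116, nHDF in serum-free fibroblast medium with growth kit, or MEFs) exposed to increasing compound concentrations for 48 h at 37 °C. Viability read by MTT: 3000 cells/well, triplicate, MTT 3 h before end, formazan in DMSO, absorbance 570/630 nm. Mean ± SD.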

HCT-116 [5] = experiment: Induction of apoptosis in human HCT116 cells assessed as dead cells at 5 uM after 24 hrs by 7-ADD and caspase 3/7 activity-based flow cytometry (reference value: 3.25%); assay type: functional
HCT-116 [6] = experiment: Induction of ROS generation in human HCT116 cells at 5 uM after 3 hrs by flow cytometry (reference value: 8.06%); assay type: functional

## CC(=O)Oc1ccccc1C(=O)NCC[Se]C#N
HCT-116 [1]
  Activity: 24%
HCT-116 [2]
  Activity: 2.1%
NCI-H460
  pIC50: 5.62
RKO
  pIC50: 5.66
[3]
  pIC50: 5.59
HCT-116 [4]
  Activity: 9%
NHDF
  Activity: Non-toxic
HCT-116 [5]
  Activity: 2.65%
HCT-116 [6]
  Activity: 9.16%
